From PubChem BioAssay
Shown are actives, neighbours in structure and some others; about 1.5% of the full set was active somewhere.
CXCR6 inh: CXCR6 receptor inhibitors, primary screen, cell-based, beta-arrestin, luminescence, CHO-K1 PathHunter, 1536-well; C-X-C chemokine receptor type 6 (Homo sapiens), O00574; inhibition, % at 20 µM; hit rate 0.36% among 360,000; AID 602244, 2012; in the data active = inhibition above about 34%, passing the limit was not always enough;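 also: antagonist mode with CXCL16 agonist at 10 nM final; 0% = 10 nM CXCL16 with DMSO and 100% = unstimulated wells without agonist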
CCR6 antagonist: CCR6 receptor antagonists, primary screen, cell-based, CHO-K1, luminescence, beta-arrestin, uHTS | C-C chemokine receptor type 6 (Homo sapiens), P51684 | CHO-K1 CCR6 PathHunter beta-arrestin, CCL20-stimulated | inhibition, % at 20 µM | hit rate 0.49% among 340,000;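 active = compounds whose inhibition of the agonist-driven luminescence signal at 20 µM reaches about 50%, limit read from the data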;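 also: cells stimulated with CCL20 at 14 nM final; plate controls were DMSO with CCL20 for no effect and DMSO without agonist for full effect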
EBI2 antag: EBI2 receptor antagonists, beta-arrestin recruitment, primary screen, cell-based, luminescence, 7a,25-OHC stimulation, uHTS | G-protein coupled receptor 183 (Homo sapiens), P32249 | 7a,25-OHC stimulated | inhibition, % at 5 µM | hit rate 0.81% among 360,000; in the data active = inhibition above about 38%;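 also: enzyme fragment complementation signal reports receptor beta-arrestin coupling in cells; 0% = agonist plus DMSO wells and 100% = wells without agonist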
APJ agonist: agonists of human apelin receptor APJ, primary screen, CHO-K1 cells, PathHunter beta-arrestin, luminescence. P35414. 0% DMSO wells, 100% apelin. activation, % at 20 µM. hit rate 0.11% among 330,000. AID 2520, 2010;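 active = activation more than six SD over the plate average, tested at 20 µM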;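 also: 0% = DMSO alone and 100% = apelin-13 at 10 nM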
Target sequence (P35414 whole entry, looked up): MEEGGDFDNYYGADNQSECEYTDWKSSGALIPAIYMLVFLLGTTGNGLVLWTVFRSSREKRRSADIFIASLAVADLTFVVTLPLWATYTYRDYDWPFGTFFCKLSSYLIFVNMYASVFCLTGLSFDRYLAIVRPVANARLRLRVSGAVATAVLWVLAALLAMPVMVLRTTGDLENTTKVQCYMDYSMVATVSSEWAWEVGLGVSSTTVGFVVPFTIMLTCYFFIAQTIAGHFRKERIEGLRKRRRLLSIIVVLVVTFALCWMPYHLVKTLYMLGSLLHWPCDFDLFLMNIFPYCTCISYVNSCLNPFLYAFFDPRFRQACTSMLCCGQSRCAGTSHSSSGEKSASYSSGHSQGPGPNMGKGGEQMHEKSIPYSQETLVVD
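system = engineered CHO-K1 APJ arrestin reporter cells | input = 1000 cells per well | timing = overnight seeding, 90 min compound at 25 °C, 1 h detection | measured by = enzyme-fragment complementation luminescence | read-out = beta-arrestin recruitment to APJ as agonist activity, luminescent signal | control set = negative DMSO alone, positive Apelin-13 at 10 nM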
APJ antagonist: antagonists of human apelin receptor APJ, primary screen, CHO-K1 cells, beta-arrestin complementation, luminescence | inhibition, % at 20 µM | hit rate 0.32% among 330,000 | AID 2521, 2010 | P35414;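 active = inhibition above about 40% at 20 µM, limit read from the data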;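 also: cells challenged with 10 nM apelin-13 agonist together with compound; plate controls were apelin-13 plus DMSO wells for no effect and DMSO wells lacking apelin-13 for full effect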
EBI2 conf: EBI2 antagonist hit retest, beta-arrestin, confirmation, cell-based, single concentration, luminescence, 7a,25-OHC stimulation | shares compounds with EBI2 antag | 7a,25-OHC antagonism | inhibition, % at 5 µM | hit rate 29% among 2,400 | AID 651997, 2013;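 active = inhibition of at least 50%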
EBI2 agonist: EBI2 agonist activity of antagonist hits, confirmation, counter-screen for EBI2 antagonist project, cell-based, single concentration, agonist mode, luminescence | shares compounds with EBI2 antag | EBI2-expressing cells, 60 min; 0% vehicle, 100% 7α,25-dihydroxycholesterol control | activation, % at 5 µM | 2,400 tested, under 10 active | AID 652000, 2013;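 active = activation of at least 50%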
bGal counter: E. coli beta-galactosidase enzyme inhibition, confirmation, counter-screen for EBI2 antagonist project, biochemical, luminescence, single concentration; shares compounds with EBI2 antag; purified beta-galactosidase, luminescent Galacton Star, 15 min; inhibition, % at 5 µM; hit rate 1% among 2,400;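 active = replicate-average signal at least 3 plate SD below neutral wells, shown as high inhibition, flagging enzyme-inhibiting false positives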;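 also: 0% = DMSO wells with enzyme and 100% = wells lacking enzyme; higher means stronger loss of beta-gal luminescence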
Numbers without * were called inactive; . = no result shown.

SMILES	CXCR6 inh	CCR6 antagonist	EBI2 antag	APJ agonist	APJ antagonist	EBI2 conf	EBI2 agonist	bGal counter
CC1(C(=O)Nc2ccc3c(c2)OCO3)Cc2c(-c3cccc(C(N)=O)c3)ccnc2O1 (configuration not stated)	-6	.	5	.	.	.	.	.
COCCN(CCOC)Cc1cc(=O)oc2cc(C)cc(C)c12	-2	.	-6	.	.	.	.	.
COc1ccc(N2CCN(c3nc(-c4cccs4)nc4ccccc34)CC2)cc1	-5	12	63*	-2	5	42	1	9
CCn1c(SCC(=O)NNC(=O)c2ccc(C)cc2)nnc1-c1ccco1	5	11	80*	0	-6	50	-1	-18
O=C(COC(=O)c1cc(S(=O)(=O)N2CCCCC2)ccc1N1CCOCC1)c1ccccc1Cl	6	.	48*	.	.	65*	0	6
CC1CCN(C(=O)/C(=C/c2ccccc2Cl)c2ccccc2)CC1	2	8	-1	-1	5	.	.	.
Cc1cc(C)n2c(Nc3ccc4c(c3)OCCO4)c(CCc3ccccc3)nc2n1	-4	.	-53	.	.	.	.	.
CCCCCCCCN1C(=O)[C@H](CC(=O)NCCC(C)C)C[C@@]2(C(=O)OCC)CCCC=C12	17	.	3	.	.	.	.	.
O=C(COC(=O)c1cc([N+](=O)[O-])ccc1N1CCOCC1)c1ccc(OC(F)F)cc1OC(F)F	16	17	44*	-4	18	18	0	8
O=C(CSc1nnc(-c2ccncc2)n1Cc1ccccc1)NCCc1ccccc1	12	11	53*	-2	21	40	0	9
COc1ccc(C(=O)NNC(=O)CSc2nnc(-c3ccc(O)cc3)n2C)cc1	1	-10	69*	-3	1	45	0	8
COc1ccc(-c2cc3nc(C)c(CCC(=O)NCc4ccc(F)cc4)c(C)n3n2)c(OC)c1	-11	-1	53*	1	10	40	2	-7
CCn1c(SCC(=O)NCCc2ccc(Cl)cc2)nnc1-c1cccs1	8	-4	64*	-4	13	34	-1	-15
CCCCN1C(=O)C(CC(=O)NCC2CCCCC2)CC(C(=O)N2CCCCCC2)=C1C (configuration not stated)	10	.	10	.	.	.	.	.
COc1cccc(NC(=O)C(Sc2nnc(Nc3ccccc3C)s2)c2ccccc2)c1 (configuration not stated)	9	21	46*	-2	-9	8	0	-10
O=C1C=C(c2ccc3c(c2)oc2ccccc23)C[C@@H](c2ccc3c(c2)OCO3)C1	2	17	71*	-6	7	64*	1	-3
Nc1[nH]c(C(=O)c2ccccc2)c(-c2cccnc2)c1C(=O)NCCc1ccc(Cl)cc1Cl	-8	.	22	.	.	.	.	.
CC[n+]1c(C)sc2c(C)cc(C)cc21	-2	9	1	-1	12	.	.	.
CC(=O)N(CC(=O)N(CC(=O)O)c1ccc(Cl)cc1)c1ccc(Cl)cc1	4	7	1	.	.	.	.	.
CCC(=O)n1nc(-c2ccc(Cl)cc2)nc1SC	-16	7	9	-4	-8	.	.	.
